From PubChem BioAssay
Shown are actives, neighbours in structure and some others; about 4.2% of the full set was active somewhere.
Mot1-301 SUMO: inhibitors of SUMOylation pathway: yeast Mot1-301 growth rescue | S. cerevisiae Mot1-301 growth rescue, ATP luminescence, 38.5C; percent above DMSO median, 100 means doubled | growth rescue, % at 18.8 µM | 1% of 320,000 active | AID 2716;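 active = every valid replicate shows activation above 250% relative to neutral control wells; inactive = the rest, any valid replicate at or below 250%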
KCNQ1 act: potentiates or activates the human KCNQ1 potassium channel. P51787. CHO-K1 KCNQ1, thallium flux FluxOR fluorescence; hits give high values. B-score at 10 µM. 0.35% of 310,000 active. AID 2648;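 active = fluorescence ratio B-score, a plate-corrected score, at least three library SD, with initial intensity B-score within 5 SD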
Target sequence (P51787 whole entry, looked up): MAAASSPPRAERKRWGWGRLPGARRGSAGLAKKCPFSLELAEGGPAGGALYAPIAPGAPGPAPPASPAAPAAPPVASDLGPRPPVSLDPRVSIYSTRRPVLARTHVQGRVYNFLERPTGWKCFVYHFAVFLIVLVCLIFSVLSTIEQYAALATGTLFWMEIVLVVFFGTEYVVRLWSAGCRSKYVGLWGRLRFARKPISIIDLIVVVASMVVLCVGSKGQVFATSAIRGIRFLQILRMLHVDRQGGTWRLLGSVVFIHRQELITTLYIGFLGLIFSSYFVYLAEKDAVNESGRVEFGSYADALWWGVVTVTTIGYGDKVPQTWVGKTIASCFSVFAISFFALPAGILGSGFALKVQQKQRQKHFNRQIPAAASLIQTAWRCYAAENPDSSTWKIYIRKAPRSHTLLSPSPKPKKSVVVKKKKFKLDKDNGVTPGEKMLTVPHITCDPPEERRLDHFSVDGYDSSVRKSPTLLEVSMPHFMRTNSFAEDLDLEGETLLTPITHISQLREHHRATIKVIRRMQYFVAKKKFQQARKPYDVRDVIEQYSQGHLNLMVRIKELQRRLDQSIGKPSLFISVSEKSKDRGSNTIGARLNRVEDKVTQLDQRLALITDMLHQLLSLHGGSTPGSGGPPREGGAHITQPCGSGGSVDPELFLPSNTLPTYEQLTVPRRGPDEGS
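Assay system: stable KCNQ1 CHO-K1 line; medium: assay buffer, equal DMSO in all wells; timing: 90 min dye loading and 20 min compound exposure, both at room temperature; technique: kinetic FluxOR thallium fluorescence, 10-s 1-Hz baseline, 110-s post-stimulus read; read-out basis: B score of baseline-normalized fluorescence ratio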
Cl transport mod: KCC2 (human) Cl- transport modulation | 2.2% of 190,000 active | B-score of Tl+ flux slope (higher = more flux/activation; lower = inhibition) at 10 µM | AID 1456 | KCC2 cells, thallium flux FluoZin-2 fluorescence | Q9H2X9;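 active = thallium flux slope and its plate-corrected score both differing from the plate sample mean at a set confidence after two filtering rounds, in either direction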;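 also: slope of fluorescence scaled to starting intensity during 10 to 20 s after thallium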
KCNQ1 block: inhibitors of human KCNQ1 potassium channel. B-score at 10 µM. CHO-K1 KCNQ1, FluxOR thallium flux fluorescence; hits give high values. P51787. 1.3% of 310,000 active;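 active = compounds whose thallium flux B-score, printed positive for inhibition, exceeds three library SD while starting fluorescence stays within three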;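 also: channel opened by potassium depolarization with thallium stimulus after 20 min compound exposure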
AI-2 QS modul: modulates the Vibrio harveyi AI-2 quorum sensing system. Vibrio harveyi JMH597 AI-2 luminescence/OD600 ratio, 9 h; hits give low values; strain lacks LuxN and CqsS sensors; 0 = neutral-control median. activity change, % at 7.5 µM. 0.4% of 300,000 active; in the data active = activity change below about -75%, passing the limit was not always enough; inconclusive = no clear call, values can overlap the other calls;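 also: luminescence divided by OD600 gain over 9 h not by final OD600 alone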
hERG protect: hERG (human) protection from proarrhythmic block; Q12809; CHO-hERG, FluxOR thallium flux, dofetilide IC70 present; activation (rescue from dofetilide block), less the hit threshold, % at 10 µM; 0.51% of 310,000 active;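 active = activation above the mean of controls blocked by dofetilide plus 5 SD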;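 also: thallium influx through hERG after potassium depolarization seen as dye fluorescence rise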
KCC2 sec1: confirmation of human KCC2 transport modulators; shares compounds with Cl transport mod; 15% of 3,700 active; HEK293-KCC2, thallium flux, FluoZin2 fluorescence; hits give high values; AID 1713; normalised thallium flux (F/F0 slope) at 10 µM;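 active = thallium flux slope above the same plate's solvent-only control mean plus 3 SD; inconclusive = the two replicate wells disagree; inactive = no significant difference from solvent-only control wells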
KCC2 bumet counter: bumetanide-insensitive thallium flux in KCC2 cells with ouabain, counter-screen | 49% of 3,700 active | normalized thallium flux at 10 µM | shares compounds with Cl transport mod | AID 1714 | HEK293-KCC2 + bumetanide/ouabain, thallium flux FluoZin2; hits give high values;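 active = thallium entry rate above the same plate's blocked-transporter control wells by more than 3 SD; inconclusive = the two repeat wells disagree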;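 also: raw slope of fluorescence over initial fluorescence between 10 and 20 s after thallium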
KCC2 sec2: confirmation of human KCC2 transport modulators; shares compounds with Cl transport mod; HEK293-KCC2, thallium flux FluoZin2 fluorescence; actives lie on both sides; F/F0 rise rate, 10–20 s post-thallium; normalized thallium flux at 10 µM; 23% of 3,700 active; AID 1715;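 active = thallium flux slope more than 3 SD above or below the plate's solvent-only control mean, mostly below; inconclusive = the two repeat wells disagreed; inactive = no significant shift from solvent-only controls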
HEK counter1: counter-screen for KCC2 modulators: effect in parental HEK293 cells; shares compounds with Cl transport mod; thallium flux FluoZin2, ouabain; baseline-ratio fluorescence slope, 10–20 s after thallium; thallium flux rate (normalised fluorescence) at 10 µM; 46% of 3,700 active;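 active = thallium flux rate significantly above the same plate's solvent-only control wells, beyond their mean plus 3 SD; inconclusive = the two replicate wells gave conflicting results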
KCC2 retest ouab: modulates human KCC2 on retest with ouabain; shares compounds with Cl transport mod; HEK293-KCC2, thallium flux FluoZin2 fluorescence; bidirectional: low = inhibitor, high = activator; raw Tl+ flux slope (below DMSO = inhibition, above = activation) at 10 µM; 48% of 3,700 active; AID 1717;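 active = thallium flux slope beyond 3 SD from same-plate DMSO control mean in most replicates, usually higher, sometimes lower; inconclusive = repeat tests gave conflicting results; inactive = no significant difference from controls in most replicates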;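 also: slope of initial-normalized fluorescence between seconds 10 and 20 after thallium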
HEK293 Tl flux2: counter-screen for KCC2 modulators: effect in parental HEK293 cells; shares compounds with Cl transport mod; thallium flux slope at 10 µM; thallium flux FluoZin-2 fluorescence slope; 33% of 3,700 active;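 active = thallium flux slope above the same plate's solvent-control mean plus 3 SD in both duplicate wells; inconclusive = duplicate wells that disagreed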;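 also: run without ouabain in cells lacking the KCC2 cotransporter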
A number is an active result; n = inactive; u = inconclusive; x = not tested or not shown.

SMILES	Mot1-301 SUMO	KCNQ1 act	Cl transport mod	KCNQ1 block	AI-2 QS modul	hERG protect	KCC2 sec1	KCC2 bumet counter	KCC2 sec2	HEK counter1	KCC2 retest ouab	HEK293 Tl flux2
N#Cc1nc(-c2ccc(F)cc2)oc1N1CCCC1	n	n	-5.7	n	n	n	n	n	n	n	n	n
O=C(CCCOc1ccccc1)Nc1nc2ccccc2[nH]1	n	n	n	n	n	n	x	x	x	x	x	x
CSc1nc(N(C)NC(=O)c2ccccc2)c2ccccc2n1	n	n	x	n	n	n	x	x	x	x	x	x
COc1ccc(N2C(=S)N=C(Nc3cccc(C)c3)C23CCCCC3)cc1	n	n	4.3	n	n	n	n	0.011	n	0.011	n	0.011
CCOc1cc(/C=C/C(=O)N(CC)CC(=O)NCc2cccs2)cc(Cl)c1OC	n	n	x	n	n	n	x	x	x	x	x	x
Cc1ccc(NC(=O)COC(=O)/C=C/c2ccccc2)cc1S(=O)(=O)N1CCOCC1	x	n	-4.1	n	n	n	u	n	0.021	u	0.012	n
CCOc1ccccc1NC(=O)CSc1nccn1-c1ccccc1	n	n	-4.78	n	n	n	n	u	0.0246	0.0046	0.0127	0.00711
N#Cc1ccc(C(=O)Nc2ccc([N+](=O)[O-])cc2)c(F)c1	n	n	n	n	n	n	x	x	x	x	x	x
C=CCNc1oc(Cc2cccc3ccccc23)nc1C#N	n	n	-4.6	n	n	n	n	n	0.023	n	u	n
O=C(NN1C(=O)/C(=C/C=C/c2ccco2)SC1=S)c1ccccc1O	n	n	-3.26	n	n	n	n	u	0.0234	n	u	n
CCOC(=O)Cc1csc(SCC(=O)N(CC(C)C)c2c(N)n(Cc3ccccc3)c(=O)[nH]c2=O)n1	n	n	x	n	n	n	x	x	x	x	x	x
CCn1c(NC(=O)c2cccs2)nc2ccccc21	n	n	27	n	n	n	n	0.03	n	0.019	u	0.021
COC(=O)C(Cc1ccc(O)cc1)NC(=O)c1ccccc1OC (configuration not stated)	n	n	-5.2	n	n	n	n	u	n	n	n	n
N#Cc1c(NC(=O)c2ccccc2)sc2c1CCC2	n	n	x	n	n	n	n	n	n	n	n	n
Cc1nn(C(C)C(=O)NCCCc2ccccc2)c(=O)c2nn(-c3ccccc3)c(C)c12 (configuration not stated)	n	n	x	n	n	n	x	x	x	x	x	x
CN(C)CCCN1C(=O)c2oc3ccc(Cl)cc3c(=O)c2C1c1cccnc1 (configuration not stated)	n	n	3.7	n	n	n	n	0.015	n	0.0099	u	n
Cc1cnc(NC(=O)c2c(O)c3cccc4c3n(c2=O)CCC4)s1	x	n	n	n	n	n	x	x	x	x	x	x
O=C(N/N=C\c1ccc(F)cc1)c1csnn1	n	n	x	n	n	n	x	x	x	x	x	x
Cc1ccc(CNC(=O)[C@H](C)NC(=O)C2CCN(C(=O)[C@@H]3CCCN3C(=O)OC(C)(C)C)CC2)cc1	n	n	x	n	n	n	x	x	x	x	x	x
COc1ccc(-c2nc3ccccc3c(=O)n2CCCN2CCOCC2)cc1	n	n	n	n	n	n	x	x	x	x	x	x
Cc1c(Cl)cccc1N=c1c([N+](=O)[O-])nn(-c2ccccc2)n1O	n	n	6.02	n	n	n	n	n	n	n	n	n
Cn1cc(C(=O)c2ccccc2)cc1-c1nc2ccccc2n1C	n	n	n	n	n	n	x	x	x	x	x	x
Cc1cc(=O)oc2cc(OCC(O)CN3CCN(c4ccc(F)cc4)CC3)ccc12 (configuration not stated)	n	n	n	n	n	n	x	x	x	x	x	x
COc1cc2[nH]c(=S)n(C3CCCC3)c(=O)c2cc1OC	n	n	24	n	n	n	u	0.043	n	0.017	0.038	0.01
COc1cc(/C=C2\SC(=S)N(NS(=O)(=O)c3ccc(C)cc3)C2=O)cc(OC)c1OC	n	n	7.8	n	n	n	n	0.022	n	0.014	n	n
SMILES	Mot1-301 SUMO	KCNQ1 act	Cl transport mod	KCNQ1 block	AI-2 QS modul	hERG protect	KCC2 sec1	KCC2 bumet counter	KCC2 sec2	HEK counter1	KCC2 retest ouab	HEK293 Tl flux2
Cc1nn(-c2ccccc2)c(N)c1Sc1cccc([N+](=O)[O-])c1	n	n	-7	n	n	n	n	n	n	0.0053	n	n
Cc1cccc(N(C(=O)c2snc(C(N)=O)c2N)C(C(=O)NCC2CCCO2)c2ccc3ncccc3c2)c1 (configuration not stated)	n	n	x	n	n	n	x	x	x	x	x	x
Cc1cc(NC(=O)COC(=O)C(Nc2ccc(C(F)(F)F)cc2Cl)C(C)C)no1 (configuration not stated)	n	n	-7.2	n	n	n	n	n	n	n	n	n
CCn1nc(C(=O)OCC(=O)N(CCC#N)c2ccccc2)c2ccccc2c1=O	n	x	x	x	x	x	x	x	x	x	x	x
COc1ccccc1C1NC(c2ccccc2OC)C(C)C(=O)C1C (configuration not stated)	x	n	x	n	n	n	x	x	x	x	x	x
Fc1ccccc1/C=N/n1cc(-c2ccccc2)[nH]c1=S	n	n	75	n	n	n	0.026	0.12	n	0.053	0.067	0.017
Cc1c(-c2n[nH]c(=S)n2-c2ccc(Br)cc2)nnn1-c1ccc(Cl)cc1	x	n	5.4	n	n	n	n	0.024	n	0.01	n	u
N=C1/C(=C\c2ccc(SCc3ccccc3)o2)C(=O)N=C2SC=NN12	n	n	n	n	n	n	x	x	x	x	x	x
COc1ccccc1Oc1ncnc2c1cnn2-c1ccccc1	n	n	-5	n	n	n	u	n	n	n	0.015	n
CCC(=O)N1CCN(c2ccccc2NC(=O)COc2ccccc2Cl)CC1	n	n	x	n	n	n	n	u	n	u	n	n
Cc1ccc(C(=O)N2CC(C)OC(C)C2)cc1[N+](=O)[O-] (configuration not stated)	n	n	x	n	n	n	x	x	x	x	x	x
